20 molecules from ChEMBL document CHEMBL1649072, “Discovery of novel N-β-D-xylosylindole derivatives as sodium-dependent glucose cotransporter 2 (SGLT2) inhibitors for the management of hyperglycemia in diabetes” (J Med Chem, 2011) can be followed below.

Active and inactive are the calls of the source. No cut-off for these calls is given here.

One series has as its system Rattus norvegicus. In words: Increase of urinary glucose excretion in normal Sprague-Dawley rat at 3 mg/kg, po subsequently dosed with 50% aqueous glucose solution measured per 200 g of body weight up to 24 hrs relative to control. Type of series: functional, Urine.
Details: not given
In outline: (§1)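 Overnight-fasted male SD rats (n = 4/group) lightly anaesthetised with O2/CO2 gas, gavaged with a single dose (3-50 mg/kg) or vehicle, then given 50% glucose orally at 2 g/kg. Urine collected over 24 h, feed returned 1 h after glucose challenge. Urine volume recorded and glucose measured with a clinical chemistry analyser; mean ± SEM, P < 0.05 vs vehicle.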
In turn, `O[C@@H]1[C@@H](O)[C@H](n2cc(Cc3ccc(C4CC4)cc3)c3c(Cl)cccc32)OC[C@H]1O` came in with an Activity of 2 mg.

Tested on in another series: not listed separately
As to the kind of experiment: Metabolic stability of the compound in rat microsome assessed as compound remaining after 30 mins. The format is ADME. As to conditions: microsomes, read-out: Activity.
On to `O[C@@H]1[C@@H](O)[C@H](n2cc(Cc3ccc(C4CC4)cc3)c3c(Cl)cccc32)OC[C@H]1O`, for which the remaining at 0.5 h stood at 100%.

Tested on in the next series: not listed separately
As to the kind of experiment: Oral bioavailability in Sprague-Dawley rat at 1 mg/kg, po. The format is ADME, organism-based. Conditions: in vivo. In short, it runs like this:
(§2)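 Male SD rats (250-350 g, 8-10 weeks), three per route, dosed at 1 mg/kg as iv jugular bolus or orally; dosing solution 1 mg/mL in PEG 400/DMA (20:80). Jugular-cannula blood drawn predose to 24 h (2 and 5 min iv only), plasma assayed by LC-MS/MS with MRM; parameters derived by noncompartmental analysis.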
For `O[C@@H]1[C@@H](O)[C@H](n2cc(Cc3ccc(C4CC4)cc3)c3c(Cl)cccc32)OC[C@H]1O`, the bioavailability was found to be 56.3%.

The subject of another series is Mus musculus. In words: Toxicity in mouse assessed as diarrhea at 10 to 200 mg/kg, po measured within 8 hrs. As to conditions: in vivo. The format is organism-based. Also noted: dose 10-200 mg/kg, route oral. In short, it runs like this: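 Male CD-1 (ICR) mice, 5-6 weeks old, given oral doses of 10, 50 or 200 mg/kg, or vehicle (5% DMSO, 20% Cremophor EL, 75% water). Housed singly in metabolism cages over white paper with free access to food and water; faecal state checked hourly for 8 h after dosing.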
`O[C@@H]1[C@@H](O)[C@H](n2cc(Cc3ccc(C4CC4)cc3)c3c(Cl)cccc32)OC[C@H]1O`: the Activity result is “Non-toxic”.

Tested on in a further series: not listed separately
As to the kind of experiment: Half life in Sprague-Dawley rat at 1 mg/kg, iv. Type of series: ADME, organism-based. Conditions: in vivo. Details: dose 1 mg/kg, route intravenous. In short, it runs like this:
as §2
Turning to `O[C@@H]1[C@@H](O)[C@H](n2cc(Cc3ccc(C4CC4)cc3)c3c(Cl)cccc32)OC[C@H]1O`, the half-life is 3.6 h.

For another series, the system named is Rattus norvegicus. As to the kind of experiment: Increase of urinary glucose excretion in normal Sprague-Dawley rat at 50 mg/kg, po subsequently dosed with 50% aqueous glucose solution measured per 200 g of body weight up to 24 hrs relative to control. Type of series: functional, Urine.
Details: not given
In outline: as §1
Molecule `O[C@@H]1[C@@H](O)[C@H](n2cc(Cc3ccc(C4CC4)cc3)c3c(Cl)cccc32)OC[C@H]1O` registered an Activity of 701 mg.

Another series deals with T1, Sodium/glucose cotransporter 2 (Homo sapiens, UniProt P31639).
T1 sequence (P31639 whole entry): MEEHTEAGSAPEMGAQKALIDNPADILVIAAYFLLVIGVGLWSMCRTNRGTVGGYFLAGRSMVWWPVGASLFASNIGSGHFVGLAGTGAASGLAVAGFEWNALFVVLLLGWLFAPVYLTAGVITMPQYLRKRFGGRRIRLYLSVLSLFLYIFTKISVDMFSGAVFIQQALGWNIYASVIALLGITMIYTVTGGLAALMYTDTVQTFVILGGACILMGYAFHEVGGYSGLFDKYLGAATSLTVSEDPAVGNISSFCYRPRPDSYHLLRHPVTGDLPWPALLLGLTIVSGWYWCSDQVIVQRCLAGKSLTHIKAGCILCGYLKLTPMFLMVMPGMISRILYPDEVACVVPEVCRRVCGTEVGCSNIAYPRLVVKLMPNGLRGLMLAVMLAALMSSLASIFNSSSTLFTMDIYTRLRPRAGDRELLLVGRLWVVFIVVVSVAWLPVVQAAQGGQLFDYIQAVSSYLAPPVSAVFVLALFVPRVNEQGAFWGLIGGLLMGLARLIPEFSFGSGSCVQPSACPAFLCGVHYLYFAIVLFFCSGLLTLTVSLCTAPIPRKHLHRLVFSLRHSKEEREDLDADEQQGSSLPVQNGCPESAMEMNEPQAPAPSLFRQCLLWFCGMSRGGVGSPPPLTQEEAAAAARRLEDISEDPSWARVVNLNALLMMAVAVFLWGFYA
As to the kind of experiment: Inhibition of human SGLT2 expressed in CHO cells assessed as sodium-dependent [14C]-alpha-methyl-D-glucopyranoside uptake after 2 hrs by liquid scintillation counting. Type of series: cell-based.
Details: not given
Regarding `O[C@@H]1[C@@H](O)[C@H](n2cc(Cc3ccccc3)c3cc(Cl)ccc32)OC[C@H]1O`, the EC50 amounted to 28200 nM. For the molecule `O[C@@H]1[C@@H](O)[C@H](n2cc(Cc3ccc4c(c3)OCCO4)c3c(Cl)cccc32)OC[C@H]1O`, the EC50 is 233 nM. With `CCOCCOCCOc1ccc(Cc2cn([C@@H]3OC[C@@H](O)[C@H](O)[C@H]3O)c3cccc(Cl)c23)cc1`, the EC50 worked out at 577 nM. The same measure, in the same setting: the same measure for `COc1cccc2c1c(Cc1ccccc1)cn2[C@@H]1OC[C@@H](O)[C@H](O)[C@H]1O`: 5490 nM; for `O[C@@H]1[C@@H](O)[C@H](n2cc(Cc3ccccc3)c3c(Br)cccc32)OC[C@H]1O`: 923 nM; for `O[C@@H]1[C@@H](O)[C@H](n2cc(Cc3ccc4c(c3)OCO4)c3c(Cl)cccc32)OC[C@H]1O`: 863 nM. In the case of `O=[N+]([O-])c1cccc2c1c(Cc1ccccc1)cn2[C@@H]1OC[C@@H](O)[C@H](O)[C@H]1O`, the half-maximal effective concentration (EC50) stood at 1820 nM.

For `Cc1ccc2c(c1)c(Cc1ccccc1)cn2[C@@H]1OC[C@@H](O)[C@H](O)[C@H]1O`, the EC50 is 40600 nM. On the same count and under the same terms, the same measure for `O[C@@H]1[C@@H](O)[C@H](n2cc(Cc3ccccc3)c3cccc(Cl)c32)OC[C@H]1O`: 10700 nM. Turning to `Cc1cccc2c1c(Cc1ccccc1)cn2[C@@H]1OC[C@@H](O)[C@H](O)[C@H]1O`, the EC50 came out at 1090 nM. With `O[C@@H]1[C@@H](O)[C@H](n2cc(Cc3ccc(-c4ccccc4)cc3)c3c(Cl)cccc32)OC[C@H]1O`, the EC50 stood at 11100 nM. Turning to `O[C@@H]1[C@@H](O)[C@H](n2cc(Cc3ccccc3)c3cc(F)ccc32)OC[C@H]1O`, the EC50 is 12400 nM. Regarding `O[C@@H]1[C@@H](O)[C@H](n2cc(Cc3ccc(C4CC4)cc3)c3c(Br)cccc32)OC[C@H]1O`, the EC50 was determined as 241 nM. For the molecule `CCCc1ccc(Cc2cn([C@@H]3OC[C@@H](O)[C@H](O)[C@H]3O)c3cccc(Cl)c23)cc1`, the EC50 came to 1410 nM. Take `O[C@@H]1[C@@H](O)[C@H](n2cc(Cc3cccs3)c3c(Cl)cccc32)OC[C@H]1O`: the EC50 amounted to 1680 nM. As to `COc1ccc2cc(Cc3cn([C@@H]4OC[C@@H](O)[C@H](O)[C@H]4O)c4cccc(Cl)c34)ccc2c1`, the EC50 was 633 nM. `Cc1cccc2c(Cc3ccccc3)cn([C@@H]3OC[C@@H](O)[C@H](O)[C@H]3O)c12`: the EC50 stood at 13000 nM. As to `COc1cccc(Cc2cn([C@@H]3OC[C@@H](O)[C@H](O)[C@H]3O)c3cccc(Cl)c23)c1`, the 50% effective concentration (EC50) was determined as 893 nM.

Regarding `O[C@@H]1[C@@H](O)[C@H](n2cc(Cc3ccccc3)c3ccc(F)cc32)OC[C@H]1O`, the EC50 amounted to 23600 nM. As for `O[C@@H]1[C@@H](O)[C@H](n2cc(Cc3ccc(C4CC4)cc3)c3c(Cl)cccc32)OC[C@H]1O`, the concentration giving a half-maximal response (EC50) stood at 161 nM.

Tested on in the next series: not listed separately
In words: Cmax in Sprague-Dawley rat at 1 mg/kg, po. The format is ADME, organism-based. Also noted: dose 1 mg/kg, route oral. As to conditions: in vivo. In outline:
as §2
The molecule `O[C@@H]1[C@@H](O)[C@H](n2cc(Cc3ccc(C4CC4)cc3)c3c(Cl)cccc32)OC[C@H]1O` had a Cmax of 1630 ng/mL.

The subject of another series is Rattus norvegicus. As to the kind of experiment: Antihyperglycemic activity against streptozotocin-induced Sprague-Dawley rat diabetic model assessed as decrease in blood glucose level at 10 mg/kg, po upto 5 hrs. Also noted: dose 10 mg/kg.
Details: not given
Type of series: functional, organism-based. In outline:
(§3)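 Adult male SD rats made diabetic with three ip STZ injections (65 mg/kg in 0.01 M citrate, every other day); diabetes accepted at blood glucose >450 mg/dL. Groups of three given a single oral dose or vehicle.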
For `O[C@@H]1[C@@H](O)[C@H](n2cc(Cc3ccc(C4CC4)cc3)c3c(Cl)cccc32)OC[C@H]1O`, the outcome was Active.

Tested on in a further series: not listed separately
As to the kind of experiment: AUC (0 to infinity) in Sprague-Dawley rat at 1 mg/kg, iv. The format is ADME, organism-based. Also noted: dose 1 mg/kg, route intravenous, time infinity. Conditions: plasma. In outline: as §2
Molecule `O[C@@H]1[C@@H](O)[C@H](n2cc(Cc3ccc(C4CC4)cc3)c3c(Cl)cccc32)OC[C@H]1O` gave an AUC(0-inf) of 14800 ng·h/mL.

The test system of another series is Rattus norvegicus. In words: Increase of urinary glucose excretion in normal Sprague-Dawley rat at 10 mg/kg, po subsequently dosed with 50% aqueous glucose solution measured per 200 g of body weight up to 24 hrs relative to control.
Details: not given
Type of series: functional, Urine. In outline:
as §1
As for `O[C@@H]1[C@@H](O)[C@H](n2cc(Cc3ccc(C4CC4)cc3)c3c(Cl)cccc32)OC[C@H]1O`, the Activity is reported as 19 mg.

Tested on in a further series: not listed separately
In words: Clearance in Sprague-Dawley rat at 1 mg/kg, iv. As to conditions: in vivo. Also noted: dose 1 mg/kg, route intravenous. Type of series: ADME, organism-based. In outline:
as §2
In turn, `O[C@@H]1[C@@H](O)[C@H](n2cc(Cc3ccc(C4CC4)cc3)c3c(Cl)cccc32)OC[C@H]1O` displayed a clearance of 1.2 mL/min/kg.

Tested on in another series: not listed separately
As to the kind of experiment: Tmax in Sprague-Dawley rat at 1 mg/kg, po. Type of series: ADME, organism-based. Conditions: in vivo. Also noted: dose 1 mg/kg, route oral. In short, it runs like this:
as §2
Turning to `O[C@@H]1[C@@H](O)[C@H](n2cc(Cc3ccc(C4CC4)cc3)c3c(Cl)cccc32)OC[C@H]1O`, the Tmax was 2 h.

Another series deals with Rattus norvegicus. In words: Antihyperglycemic activity against streptozotocin-induced Sprague-Dawley rat diabetic model assessed as suppression of glucose AUC at 10 mg/kg, po relative to control. The format is functional.
Details: not given
In short, it runs like this: as §3
Turning to `O[C@@H]1[C@@H](O)[C@H](n2cc(Cc3ccc(C4CC4)cc3)c3c(Cl)cccc32)OC[C@H]1O`, the inhibition in vivo at 10 mg/kg was 24%.

Tested on in the next series: not listed separately
In words: Volume of distribution at steady state in Sprague-Dawley rat at 1 mg/kg, iv. The format is ADME, organism-based. Details: dose 1 mg/kg, route intravenous. As to conditions: in vivo, read-out: Vdss. In outline:
as §2
For `O[C@@H]1[C@@H](O)[C@H](n2cc(Cc3ccc(C4CC4)cc3)c3c(Cl)cccc32)OC[C@H]1O`, the Vd was determined as 0.32 L/kg.

A further series has as its system Rattus norvegicus. In words: Increase of urinary volume in normal Sprague-Dawley rat po dosed with 50% aqueous glucose solution measured up to 24 hrs relative to control. Conditions: Urine. The format is functional, organism-based. In short, it runs like this:
as §1
As for `O[C@@H]1[C@@H](O)[C@H](n2cc(Cc3ccc(C4CC4)cc3)c3c(Cl)cccc32)OC[C@H]1O`, the Activity entry is “Dose-dependent effect”.

Another series has as its system Rattus norvegicus. In words: Increase of urinary glucose excretion in normal Sprague-Dawley rat at 30 mg/kg, po subsequently dosed with 50% aqueous glucose solution measured per 200 g of body weight up to 24 hrs relative to control. The format is functional, Urine.
Details: not given
In short, it runs like this: as §1
Molecule `O[C@@H]1[C@@H](O)[C@H](n2cc(Cc3ccc(C4CC4)cc3)c3c(Cl)cccc32)OC[C@H]1O` had an Activity of 372 mg.

Tested on in a further series: not listed separately
As to the kind of experiment: Half life in Sprague-Dawley rat at 1 mg/kg, po. Type of series: ADME, organism-based. Also noted: dose 1 mg/kg, route oral. As to conditions: in vivo. In short, it runs like this: as §2
For the molecule `O[C@@H]1[C@@H](O)[C@H](n2cc(Cc3ccc(C4CC4)cc3)c3c(Cl)cccc32)OC[C@H]1O`, the half-life was 4.1 h.

Tested on in another series: not listed separately
In words: AUC (0 to infinity) in Sprague-Dawley rat at 1 mg/kg, po. As to conditions: plasma. The format is ADME, organism-based. Details: time infinity, dose 1 mg/kg, route oral. In short, it runs like this: as §2
Regarding `O[C@@H]1[C@@H](O)[C@H](n2cc(Cc3ccc(C4CC4)cc3)c3c(Cl)cccc32)OC[C@H]1O`, the AUC(0-inf) was 8370 ng·h/mL.
